Laboratory results from ChEMBL document CHEMBL1154565, “Cytotoxic constituents of the roots of Ekmanianthe longiflora” (2000).
≈ marks a conversion by molar mass, not a printed value. Calls of active or inactive are those of the source. The rule behind the calls is not given here.

Assays:
[1] = system: KB; experiment: Cytotoxicity against human KB cells; format: functional; details: for EC50: read-out: ED50 (the source's name)
[2] = system: LNCaP; experiment: Cytotoxicity against human LNCaP cells; format: functional; details: for EC50: read-out: ED50 (the source's name)
[3] = system: KB-V; experiment: (§1) Cytotoxicity against human multidrug resistant KB-V cells; format: functional
[4] = system: Col2; experiment: Cytotoxicity against human Col2 cells; format: functional; details: for EC50: read-out: ED50 (the source's name)
[5] = system: Lo1; experiment: (§2) Cytotoxicity against human […] cells; format: functional
[6] = system: KB-V; experiment: (§3) Cytotoxicity against human multidrug resistant KB-V cells in presence of vinblastine; format: functional
[7] = system: SK-N-SH; experiment: Cytotoxicity against human SK-N-SH cells; format: functional; details: for EC50: read-out: ED50 (the source's name)
[8] = system: BC1; experiment: (§4) Cytotoxicity against human BC1 cells; format: functional
[9] = system: SW626; experiment: Cytotoxicity against human SW626 cells; format: functional; details: for EC50: read-out: ED50 (the source's name)
[10] = system: M109 (Mus musculus); experiment: Cytotoxicity against mouse M109 cells; details: for EC50: read-out: ED50 (the source's name)
[11] = as §1; format: functional; details: KBV, read-out: ED50 (the source's name)
[12] = as §2; format: functional; details: read-out: ED50 (the source's name)
[13] = as §3; format: functional; details: KBV, read-out: ED50 (the source's name)
[14] = as §4; format: functional; details: read-out: ED50 (the source's name)
[15] = system: P388; experiment: Antitumor activity against mouse P388 leukemia system at 72 mg/kg, ip relative to control; format: functional; details: route intraperitoneal
Method in brief: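 Six female CDF1 mice per group received 10^6 P-388 cells i.p. in 0.5 mL RPMI medium. Starting one day later, test compound was given i.p. daily for 5 days, with doses of 8, 24 and 72 mg/kg/injection. Read-out was survival, reported as % T/C (median survival of treated over control ×100). T/C ≥125% was taken as significant.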

Compound	Activity [1]	Activity [2]	Activity [3]	Activity [4]	Activity [5]	Activity [6]	Activity [7]	Activity [8]	Activity [9]	Activity [10]	EC50 [1]	EC50 [2]	EC50 [11]	EC50 [4]	EC50 [12]	EC50 [13]	EC50 [7]	EC50 [14]	EC50 [9]	EC50 [10]	further results
CC(C)=CC[C@@H]1C(=O)c2ccccc2[C@@H](O)[C@@H]1O	inactive	inactive	inactive	inactive	inactive	inactive	inactive	inactive	inactive	inactive											
CC1(C)CCC2=C(O1)C(=O)c1ccccc1C2=O [ALPHA-LAPACHONE]											13 µg/mL (≈ 53.7 µM)	7.1 µg/mL (≈ 29.3 µM)	12.9 µg/mL (≈ 53.2 µM)	9.9 µg/mL (≈ 40.9 µM)	5.3 µg/mL (≈ 21.9 µM)	8.3 µg/mL	5.1 µg/mL (≈ 21.1 µM)	6.7 µg/mL (≈ 27.7 µM)	3 µg/mL (≈ 12.4 µM)	9 µg/mL (≈ 37.1 µM)	
CC(O)c1cc2c(o1)C(=O)c1ccccc1C2=O (stereo unspecified)											0.5 µg/mL (≈ 2.06 µM)	3.5 µg/mL (≈ 14.4 µM)	2 µg/mL (≈ 8.26 µM)	1.8 µg/mL (≈ 7.43 µM)	0.2 µg/mL (≈ 0.826 µM)	1.2 µg/mL	4 µg/mL (≈ 16.5 µM)	3.2 µg/mL (≈ 13.2 µM)	0.3 µg/mL (≈ 1.24 µM)	1.8 µg/mL (≈ 7.43 µM)	T/C [15]: 110%
CC(C)=CC[C@@H]1C[C@H](O)c2ccccc2C1=O	inactive	inactive	inactive	inactive	inactive	inactive	inactive	inactive	inactive	inactive											
CC(C)(O)[C@H]1C[C@H]2C(=O)c3ccccc3[C@@H](O)[C@@H]2O1 (relative stereo)	inactive	inactive	inactive	inactive	inactive	inactive	inactive	inactive	inactive	inactive											
C=C(C)C1CC2=C(O1)C(=O)c1ccccc1C2=O (stereo not drawn) [DEHYDROISO-ALPHA-LAPACHONE]											0.2 µg/mL (≈ 0.832 µM)	0.2 µg/mL (≈ 0.832 µM)	0.5 µg/mL (≈ 2.08 µM)	0.2 µg/mL (≈ 0.832 µM)	0.2 µg/mL (≈ 0.832 µM)	0.3 µg/mL	0.2 µg/mL (≈ 0.832 µM)	1 µg/mL (≈ 4.16 µM)	0.3 µg/mL (≈ 1.25 µM)	0.4 µg/mL (≈ 1.66 µM)	
CC(C)=CC[C@H]1C(=O)c2ccccc2[C@@H](O)[C@@H]1O	inactive	inactive	inactive	inactive	inactive	inactive	inactive	inactive	inactive	inactive											
CC(=O)c1cc2c(o1)C(=O)c1ccccc1C2=O [NAPABUCASIN]											0.2 µg/mL (≈ 0.833 µM)	0.2 µg/mL (≈ 0.833 µM)	0.9 µg/mL (≈ 3.75 µM)	0.4 µg/mL (≈ 1.67 µM)	0.3 µg/mL (≈ 1.25 µM)	0.9 µg/mL	0.8 µg/mL (≈ 3.33 µM)	0.4 µg/mL (≈ 1.67 µM)	0.2 µg/mL (≈ 0.833 µM)	0.9 µg/mL (≈ 3.75 µM)	
CC(C)=CC[C@H]1C[C@H](O)c2ccccc2C1=O	inactive	inactive	inactive	inactive	inactive	inactive	inactive	inactive	inactive	inactive											
